Activity and Ki data for 17 molecules are collected here from ChEMBL document CHEMBL1148748, “Synthesis of specific bivalent probes that functionally interact with 5-HT(4) receptor dimers” (J Med Chem, 2007).

Assay [1] addresses T1, 5-hydroxytryptamine receptor 4 (Homo sapiens, UniProt Q13639). Briefly: Agonist activity at human 5HT4e receptor expressed in C6 cells assessed as cAMP accumulation relative to 5HT. Also on record: concentration or dose not given beside the values. The class given is functional, cell-based. The procedure, abridged: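 C6 glial cells stably expressing h5-HT4(e), serum-starved 4 h, preincubated 15 min with 5 mM theophylline plus 10 µM pargyline, then compound with or without 5-HT (1 µM) 15 min at 37 °C; stopped with ice-cold 20% perchloric acid, neutralized; cAMP by radioimmunoassay; expressed as % of 5-HT response; two experiments in triplicate.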
(In general: cAMP levels reflect the balance of adenylyl cyclase and phosphodiesterase activity.)

Assay [2] deals with T1, 5-hydroxytryptamine receptor 4. Briefly: Displacement of [3H]GR-113808 from human 5HT4e receptor expressed in C6 cells. Format: cell-based. A general note: Loss of bound radioactivity is the signal in a displacement assay; it reports binding, not function.
Assay [3] has the same target. Nature of the assay: Activity at 5HT4 receptor fused with RLuc and YFP fusion proteins expressed in CHO cells by BRET dimerization assay relative to control. The class given is functional, cell-based. Also on record: concentration or dose not given beside the values. The procedure, abridged: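 CHO cells transiently cotransfected (Jet-PEI, 8 µg DNA per 100 mm dish) with C-terminal 5-HT4R-RLuc and 5-HT4R-YFP at equimolar amounts; membrane preparations incubated with ligand (1 µM, or dose-response) at 25 °C; coelenterazine h 5 µM final; 530/485 nm emission ratio minus RLuc-alone ratio gives BRET, in mBU; % of control; three experiments in duplicate.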
On the technique in general: In BRET a luciferase serves as donor, and the signal depends on an acceptor being close.

Assay [4] shares this target. Nature of the assay: Binding affinity to YFP fused 5HT4 receptor expressed in CHO cells. The class given is cell-based.
Assay [5] has the same target. Briefly: Binding affinity to Rluc fused 5HT4 receptor expressed in CHO cells. The class given is cell-based.

Structures are written as SMILES.

T1 sequence (Q13639 whole entry): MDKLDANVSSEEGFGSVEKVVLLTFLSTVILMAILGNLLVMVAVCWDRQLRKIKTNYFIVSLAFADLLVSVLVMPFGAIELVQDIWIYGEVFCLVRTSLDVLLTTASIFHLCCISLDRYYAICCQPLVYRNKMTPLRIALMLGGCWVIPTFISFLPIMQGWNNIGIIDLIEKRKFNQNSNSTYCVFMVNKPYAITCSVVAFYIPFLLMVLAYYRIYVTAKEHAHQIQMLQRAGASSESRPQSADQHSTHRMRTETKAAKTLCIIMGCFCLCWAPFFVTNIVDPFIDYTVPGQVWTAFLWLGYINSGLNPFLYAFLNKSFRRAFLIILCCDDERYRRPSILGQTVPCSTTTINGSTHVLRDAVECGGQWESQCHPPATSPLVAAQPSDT

Usually Ki stands for the dissociation constant of the complex between target and ligand, obtained from inhibition or displacement. Turning to `COc1cc(N)c(Cl)cc1C(=O)OCCN1CCC(CNC(=O)CCCN(CCCc2ccc(CCCN(CCCC(=O)NCC3CCN(CCOC(=O)c4cc(Cl)c(N)cc4OC)CC3)C(=O)OC(C)(C)C)cc2)C(=O)OC(C)(C)C)CC1`, the Activity amounted to 9% in assay [1] and 115% in assay [3]. Also, in assay [2], the Ki is 0.015 µM.

As for `Cn1cc(C(=O)OCC2CCN(CCNS(C)(=O)=O)CC2)c2ccccc21`, the Ki in assay [4] is 0.0007 µM. Also, the figures for the Activity in assay [1] and in assay [3] were 1% and 99%, respectively.

`COc1cc(N)c(Cl)cc1C(=O)OCCN1CCC(CNC(=O)CCCN(CC#Cc2ccc(C#CCN(CCCC(=O)NCC3CCN(CCOC(=O)c4cc(Cl)c(N)cc4OC)CC3)C(=O)OC(C)(C)C)cc2)C(=O)OC(C)(C)C)CC1`: the Activity in assay [1] is 1%; in assay [3] it was 115%. The Ki in assay [2] was 0.025 µM.

As for `COc1cc(N)c(Cl)cc1C(=O)OCCN1CCC(CNC(=O)CN(CCCc2ccc(CCCN(CC(=O)NCC3CCN(CCOC(=O)c4cc(Cl)c(N)cc4OC)CC3)C(=O)OC(C)(C)C)cc2)C(=O)OC(C)(C)C)CC1`, the Activity in assay [1] is 18%; in assay [3] it was 114%. This molecule came in with a Ki in assay [2] of 0.019 µM.

`COc1cc(N)c(Cl)cc1C(=O)OCCN1CCCCC1`: the values for the Activity in assay [1] and in assay [3] were 45% and 101%, respectively.

In the case of `COc1cc(N)c(Cl)cc1C(=O)OCCN1CCC(NC(=O)CCCN(CCCc2ccc(CCCN(CCCC(=O)NC3CCCCC3)C(=O)OC(C)(C)C)cc2)C(=O)OC(C)(C)C)CC1`, the figures for the Activity in assay [1] and in assay [3] were 17% and 105%, respectively. This molecule gave a Ki in assay [2] of 0.034 µM.

Regarding `COc1cc(N)c(Cl)cc1C(=O)OCCN1CCC(CNC(=O)CCCN(CCCc2cccc(CCCN(CCCC(=O)NCC3CCN(CCOC(=O)c4cc(Cl)c(N)cc4OC)CC3)C(=O)OC(C)(C)C)c2)C(=O)OC(C)(C)C)CC1`, the Activity in assay [1] stood at 5%; in assay [3] it was 108%. For the same molecule, the Ki in assay [2] was 0.023 µM.

In the case of `COc1cc(N)c(Cl)cc1C(=O)OCCN1CCC(NC(=O)CCCN(CC#Cc2cccc(C#CCN(CCCC(=O)NC3CCN(CCOC(=O)c4cc(Cl)c(N)cc4OC)CC3)C(=O)OC(C)(C)C)c2)C(=O)OC(C)(C)C)CC1`, the Activity in assay [1] was found to be 8%; in assay [3] it was 109%. The molecule also yielded a Ki in assay [2] of 0.008 µM.

Regarding `COc1cc(N)c(Cl)cc1C(=O)OCCN1CCC(CCNC(=O)CCCCCCCCCCC(=O)NCCC2CCN(CCOC(=O)c3cc(Cl)c(N)cc3OC)CC2)CC1`, the Activity in assay [1] was found to be 6%; in assay [3] it was 108%. For the same molecule, the Ki in assay [2] came out at 0.009 µM.

For `COc1cc(N)c(Cl)cc1C(=O)OCCN1CCC(NC(=O)CCCN(CCCc2ccc(CCCN(CCCC(=O)NC3CCN(CCOC(=O)c4cc(Cl)c(N)cc4OC)CC3)C(=O)OC(C)(C)C)cc2)C(=O)OC(C)(C)C)CC1`, the Ki in assay [4] is 0.01 µM; in assay [5], 0.01 µM; in assay [2], 0.012 µM. Besides, the values for the Activity in assay [1] and in assay [3] were 21% and 118%, respectively.

For the molecule `COc1cc(N)c(Cl)cc1C(=O)OCCN1CCC(CNC(=O)CN(CC#Cc2ccc(C#CCN(CC(=O)NCC3CCN(CCOC(=O)c4cc(Cl)c(N)cc4OC)CC3)C(=O)OC(C)(C)C)cc2)C(=O)OC(C)(C)C)CC1`, the Activity in assay [1] was determined as 49%; in assay [3] it was 107%. The Ki in assay [2] was found to be 0.044 µM.

Take `COc1cc(N)c(Cl)cc1C(=O)OCCN1CCC(NC(=O)CCCCCCCCCCN(CCCCCCCCCCC(=O)NC2CCN(CCOC(=O)c3cc(Cl)c(N)cc3OC)CC2)CC(=O)NCC2CCNCC2)CC1`: the Activity in assay [1] stood at 10%; in assay [3], 114%.

In the case of `COc1cc(N)c(Cl)cc1C(=O)OCCN1CCC(NC(=O)CCCCCCCCCCNc2nc(NCCCCCCCCCCC(=O)NC3CCN(CCOC(=O)c4cc(Cl)c(N)cc4OC)CC3)nc(NCc3ccccc3)n2)CC1`, the Activity in assay [1] came to 12%; in assay [3] it was 114%.

For `COc1cc(N)c(Cl)cc1C(=O)OCCN1CCC(NC(=O)CCCCCNC(=O)C2CCN(CCOC(=O)c3cc(Cl)c(N)cc3OC)CC2)CC1`, the figures for the Activity in assay [1] and in assay [3] were 46% and 108%, respectively. In assay [2], this molecule yielded a Ki of 0.007 µM.

`COc1cc(N)c(Cl)cc1C(=O)OCCN1CCC(CNC(=O)CCCN(CC#Cc2cccc(C#CCN(CCCC(=O)NCC3CCN(CCOC(=O)c4cc(Cl)c(N)cc4OC)CC3)C(=O)OC(C)(C)C)c2)C(=O)OC(C)(C)C)CC1`: the Activity in assay [1] was determined as 6%; in assay [3] it was 108%. Moreover, the Ki in assay [2] was 0.04 µM.

For `COc1cc(N)c(Cl)cc1C(=O)OCCN1CCC(NC(=O)CCCN(CC#Cc2ccc(C#CCN(CCCC(=O)NC3CCN(CCOC(=O)c4cc(Cl)c(N)cc4OC)CC3)C(=O)OC(C)(C)C)cc2)C(=O)OC(C)(C)C)CC1`, the Activity worked out at 35% in assay [1] and 106% in assay [3]. In assay [2], this molecule gave a Ki of 0.018 µM.

`COc1cc(N)c(Cl)cc1C(=O)OCCN1CCC(NC(=O)CCCCCCCCCCNC(=O)C2CCN(CCOC(=O)c3cc(Cl)c(N)cc3OC)CC2)CC1`: the Activity in assay [1] turned out to be 5%; in assay [3], 110%.
